The source made the active and inactive calls. The calls are words filed in the database; no cut-off is given here.
Assays:
[1] = Drug uptake in LPS stimulated human HK-2 cells pretreated with LPS for 12 hrs followed by compound addition incubated for 2 to 6 hrs by inversed fluorescence microscope analysis; type: ADME, cell-based; settings: time 2-6 hrs
How it was run: (§1)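 HK-2 cells with or without LPS treatment incubated with compound for 2.0 and 6.0 h; uptake imaged by fluorescence microscopy; flow cytometry at 2.0 h.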

[2] = Drug uptake in human HK-2 cells assessed as increase in fluorescence intensity pretreated with LPS for 12 hrs followed by compound addition incubated for 6 hrs by mitotracker red based inverted microscopic analysis; type: ADME, cell-based; settings: hk-2, 6 h
How it was run: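 HK-2 cells co-stained with MitoTracker Red; mitochondrial colocalization of compound imaged by fluorescence microscopy; free CUR as control.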

HK-2 [3] = assay: Nephroprotective activity against LPS induced human HK-2 cells assessed as increase in cell viability at 3 ug/ml incubated for 24 hrs by MTT assay relative to control; type: functional; settings: dose 3 µg/ml
How it was run: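 HK-2 cells exposed to 15 μg/mL LPS for 24 h; viability assessed by MTT assay; n = 6.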

[4] = Drug distribution in kidney of acute kidney injured Balb/c mouse model assessed as increase in CUR level at 4 mg/kg, iv after 2 hrs of administration by IVIS Lumina III analysis; type: ADME, organism-based; settings: in vivo
How it was run: (§2)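 Normal or AKI mice given intravenous dose (CUR, 4 mg/kg); heart, lung, liver, spleen and kidney imaged ex vivo 2 h later on IVIS Lumina III; tissue distribution as mean ± SD, n = 6.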

[5] = Drug distribution in kidney of acute kidney injured Balb/c mouse model assessed as KIM1 receptor mediated endocytosis at 4 mg/kg, iv by fluorescence imaging based assay; type: ADME, organism-based; settings: in vivo
How it was run: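 Renal tissue of AKI mice examined by fluorescence imaging for colocalization of compound (green) with immunostained KIM-1 receptor (red); free CUR as control.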

HK-2 [6] = assay: Antioxidant activity in human HK-2 cells assessed as reduction in LPS induced mitochondrial reactive oxygen species generation at 7.16 ug/ml pretreated with LPS for 24 hr followed by compound addition incubated for 2 hr by MitoSOX staining based inverted fluorescent microscopic analysis; type: functional, cell-based; settings: dose 7.16 µg/ml
How it was run: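 LPS-treated HK-2 cells exposed to test agent (7.16 μg/mL); mitochondrial superoxide visualised with MitoSOX Red indicator by fluorescence imaging.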

HK-2 [7] = assay: Antioxidant activity in human HK-2 cells assessed as reduction in LPS induced intracellular nitrotyrosine expression level pretreated with LPS for 24 hr followed by compound addition incubated for 2 hr by fluorescence imaging based assay; type: functional, cell-based
HK-2 [8] = assay: Induction of apoptosis in LPS-induced human HK-2 cells assessed as inhibition of cytochrome c protein expression pretreated with LPS followed by compound addition incubated for 24 hrs by immunoblotting analysis; type: functional, cell-based
How it was run: (§3)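 LPS-treated HK-2 cells; cytochrome c in mitochondrial and cytosolic fractions, cleaved caspase-9 and cleaved caspase-3 detected by immunoblot, normalised to β-actin; mean ± SD, n = 3.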

HK-2 [9] = assay: Induction of apoptosis in LPS-induced HK-2 cells assessed as inhibition of cleaved caspase-3 protein expression pretreated with LPS followed by compound addition incubated for 24 hrs by immunoblotting analysis; type: functional, cell-based; settings: Homo sapiens; how it was run: as §3
HK-2 [10] = assay: Induction of apoptosis in LPS-induced HK-2 cells assessed as inhibition of cleaved caspase-9 protein expression pretreated with LPS followed by compound addition incubated for 24 hrs by immunoblotting analysis; type: functional, cell-based; settings: Homo sapiens; how it was run: as §3
HK-2 [11] = assay: Induction of apoptosis in LPS-induced HK-2 cells assessed as increase in mitochondrial cytochrome C protein expression pretreated with LPS followed by compound addition incubated for 24 hrs by immunoblotting analysis; type: functional, cell-based; settings: Homo sapiens; how it was run: as §3
Mus musculus [12] = assay: Nephroprotective activity against LPS-induced acute kidney injured Balb/c mouse model assessed as reduction in serum creatinine level at 4 mg/kg,iv by automatic biochemical analysis; type: functional, organism-based
How it was run: (§4)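 Scr and BUN measured on automatic biochemical analyzer 24 h after administration (CUR, 4 mg/kg) to LPS-induced AKI mice; n = 6.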

Mus musculus [13] = assay: Nephroprotective activity against LPS-induced acute kidney injured Balb/c mouse model assessed as reduction in blood urea nitrogen level at 4 mg/kg,iv by automatic biochemical analysis; type: functional, organism-based; how it was run: as §4
Kidney [14] = assay: Antioxidant activity against LPS-induced acute kidney injured Balb/c mouse model assessed as increase in kidney superoxide dismutase level at 4 mg/kg,iv; type: functional, organism-based
How it was run: (§5)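 SOD, GSH and MDA levels determined in renal tissue of LPS-induced AKI mice after treatment at CUR 4 mg/kg; n = 6.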

Kidney [15] = assay: Antioxidant activity against LPS-induced acute kidney injured Balb/c mouse model assessed as increase in kidney GSH level at 4 mg/kg,iv; type: functional, organism-based; how it was run: as §5
Kidney [16] = assay: Antioxidant activity against LPS-induced acute kidney injured Balb/c mouse model assessed as reduction of increased MDA level at 4 mg/kg,iv; type: functional, organism-based; how it was run: as §5
Mus musculus [17] = assay: Antioxidant activity against LPS-induced acute kidney injured Balb/c mouse mitochondrial fraction of kidney assessed as reduction of H2O2 generation at 4 mg/kg,iv by Amplex Red dye Hydrogen Peroxide assay; type: functional, organism-based; settings: Mitochondria
How it was run: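 Mitochondria isolated intact from renal tissue of LPS-induced AKI mice; H₂O₂ production measured with Amplex Red H₂O₂/peroxidase detection kit after treatment at CUR 4 mg/kg; n = 6.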

Kidney [18] = assay: Anti-inflammatory activity against LPS-induced acute kidney injured Balb/c mouse model assessed as reduction in kidney TNF alpha level at 4 mg/kg,iv by ELISA; type: functional, organism-based
How it was run: (§6)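 TNF-α and IL-6 measured by ELISA in renal tissue of LPS-induced AKI mice after CUR-based treatment (CUR, 4 mg/kg); n = 6.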

Kidney [19] = assay: Anti-inflammatory activity against LPS-induced acute kidney injured Balb/c mouse model assessed as reduction in kidney IL-6 level at 4 mg/kg,iv by ELISA; type: functional, organism-based; how it was run: as §6
Kidney [20] = assay: Nephroprotective activity against acute kidney injured Balb/c mouse kidney assessed as decrease in vacuolar degeneration at 4 mg/kg,iv by H and E staining based assay; type: functional, organism-based
How it was run: (§7)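 Renal tissue of AKI mice stained with H&E and examined by optical microscopy for tubular epithelial swelling, vacuolar degeneration and brush border loss; treatment at CUR 4 mg/kg.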

Kidney [21] = assay: Nephroprotective activity against acute kidney injured Balb/c mouse kidney assessed as decrease in swollen tubular epithelial cells at 4 mg/kg,iv by H and E staining based assay; type: functional, organism-based; how it was run: as §7
Kidney [22] = assay: Nephroprotective activity against acute kidney injured Balb/c mouse kidney assessed as decrease in disappeared and expanded tubular border brush at 4 mg/kg,iv by H and E staining based assay; type: functional, organism-based; how it was run: as §7
Kidney [23] = assay: Antioxidant activity against acute kidney injured Balb/c mouse kidney assessed as reduction of nitrotyrosine expression at 4 mg/kg,iv by immunohistochemistry analysis; type: functional, organism-based
How it was run: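 Renal sections from AKI mice stained by immunohistochemistry for nitrotyrosine after treatment at CUR 4 mg/kg; scale bar 50 μm.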

[24] = Drug distribution in kidney of Balb/c mouse model assessed as increase in CUR level at 4 mg/kg, iv after 2 hrs of administration by IVIS Lumina III analysis; type: ADME, organism-based; settings: in vivo; how it was run: as §2
[25] = Drug uptake in LPS stimulated human HK-2 cells pretreated with LPS for 12 hrs followed by compound addition incubated for 2 to 6 hrs by flow cytometry method; type: ADME, cell-based; settings: time 2-6 hrs; how it was run: as §1
[26] = Drug uptake in human HK-2 cells incubated for 2 to 6 hrs by inversed fluorescence microscope analysis; type: ADME, cell-based; settings: time 2-6 hrs; how it was run: as §1
[27] = Drug uptake in LPS induced inflammation in human HK-2 cells assessed as decrease internalization in presence of Ser pretreated with LPS for 6 hr followed by compound addition incubated for 2 hr by flow cytometry; settings: hk-2, 2 h

With `COc1cc(/C=C/C(=O)CC(=O)/C=C/c2ccc(OC(=O)C(N)CO)c(OC)c2)ccc1OC(=O)CCCC[P+](c1ccccc1)(c1ccccc1)c1ccccc1.[Br-]` (configuration not stated) as the compound, how does the Drug uptake [1] read?
Its Drug uptake is “Active”.

What about the Drug uptake [2] of the same compound?
The Drug uptake was “Active”.

What about the Activity (HK-2 [3]) of the same compound?
Its Activity is 40%.

And the Drug uptake [4]?
The Drug uptake was “Active”.

And the Drug uptake [5]?
The Drug uptake was “Active”.

And the Activity (HK-2 [6])?
Its Activity is “Active”.

What about the Activity (HK-2 [7]) of the same compound?
Its Activity is “Active”.

And the Activity (HK-2 [8])?
Its Activity is “Active”.

What about the Activity (HK-2 [9]) of the same compound?
Its Activity is “Active”.

And the Activity (HK-2 [10])?
The Activity was “Active”.

And the Activity (HK-2 [11])?
The Activity was “Active”.

And the Activity (Mus musculus [12])?
The Activity was “Active”.

What about the Activity (Mus musculus [13]) of the same compound?
Its Activity is “Active”.

And the Activity (Kidney [14])?
Its Activity is “Active”.

And the Activity (Kidney [15])?
Its Activity is “Active”.

And the Activity (Kidney [16])?
Its Activity is “Active”.

And the Activity (Mus musculus [17])?
Its Activity is “Active”.

What about the Activity (Kidney [18]) of the same compound?
Its Activity is “Active”.

What about the Activity (Kidney [19]) of the same compound?
The Activity was “Active”.

And the Activity (Kidney [20])?
The Activity was “Active”.

What about the Activity (Kidney [21]) of the same compound?
The Activity was “Active”.

And the Activity (Kidney [22])?
The Activity was “Active”.

What about the Activity (Kidney [23]) of the same compound?
The Activity was “Active”.

What about the Drug uptake [24] of the same compound?
The Drug uptake was “Not Active”.

And the Drug uptake [25]?
Its Drug uptake is “Active”.

What about the Drug uptake [26] of the same compound?
Its Drug uptake is “Not Active”.

And the Drug uptake [27]?
Its Drug uptake is “Active”.

Reference: ChEMBL document CHEMBL5046320, “A Stepwise Targeting Curcumin Derivative, Ser@TPP@CUR, for Acute Kidney Injury” (ACS Med Chem Lett, 2022)
